Screens (PubChem BioAssay)
CTSL1 counter: Fasciola hepatica cathepsin L1 inhibitors, primary screen, counter-screen for PFM18AAP inhibitor project, biochemical, QFRET, fluorogenic peptide substrate; recombinant F. hepatica cathepsin L1, Z-Leu-Arg-MCA fluorescence; inhibition, % at 5.96 µM; actives 0.49% (n = 300,000); AID 1906, 2009;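 active means inhibition above the mean of all tested compounds plus 3 SD, set per screening campaign, cut at about 17% in these data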;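 further: 0% = plate median of test compound wells and 100% = 1 µM Z-Phe-Ala-diazomethylketone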
UPR XBP1 act: activators of adaptive XBP1 UPR arm, primary screen, cell-based, CHO-XBP1 luciferase reporter, luminescence, uHTS; IRE1-XBP1 UPR activation; percent of tunicamycin response, DMSO as zero; activation, % at 20 µM; actives 0.33% (n = 330,000); AID 463104, 2010;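 active means versus positive control, 20 µM dose yields 30% or more activation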;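 further: 100% = tunicamycin at 10 µg/mL and 0% = DMSO only wells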
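Material: CHO-XBP1 cells stably carrying IRE1-XBP1-driven luciferase reporter | Medium: F12 with 10% serum | Compound dosing: 20 µM single concentration, DMSO 1% | Incubation: Overnight seeding at 37 °C, 6 h compound treatment at 37 °C | Detection: Steady-Glo luminescence read | Read-out basis: % activation of reporter signal versus tunicamycin and DMSO controls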
CHOP inhibitor: inhibitors of CHOP promoter induction, primary screen, cell-based, unfolded protein response, luciferase reporter; CHO-K1 CHOP-promoter luciferase, tunicamycin-induced, 15-18 h; inhibition, % at 10 µM; actives 3.8% (n = 220,000); AID 2732, 2010;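 active means compounds that reduced the stress-induced luciferase reporter signal by more than about 70% of percent inhibition, limit read from the data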;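 further: 0% = tunicamycin plus vehicle and 100% = wells without tunicamycin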
UPR CHOP act: activators of apoptotic CHOP UPR arm, primary screen, cell-based, CHO-CHOP luciferase reporter, luminescence, uHTS. UPR activation; percent of tunicamycin response over DMSO baseline. activation, % at 10 µM. actives 0.34% (n = 330,000). AID 449763, 2010;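 active means at 10 µM dose, activation of 40% or more, normalized to positive control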;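 further: 100% = tunicamycin at 10 µg/mL and 0% = DMSO alone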
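assay system = CHO CHOP reporter cells | amount = 500 CHO-CHOP cells per well | buffer or medium = F12 with 10% FBS | incubation = 16-18 h cell attachment, then 6 h compound exposure, 37 °C | detection = luminescence read with Steady-Glo | read-out = percent activation relative to tunicamycin control | controls = tunicamycin high control, DMSO low control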
UCH37 inh: inhibitors of human UCH37 deubiquitinase, primary screen, biochemical, Ub-AMC cleavage, fluorescence; Ubiquitin carboxyl-terminal hydrolase isozyme L5 (Homo sapiens), Q9Y5K5; purified proteasome/UCH37; inhibition, % (no concentration beside the values); actives 0.33% (n = 330,000); AID 588478, 2011;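 active means mean inhibition over replicate wells above about 20%, limit read from the data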;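 further: 0% = compound-free wells with enzyme and 100% = wells lacking proteasome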
Target sequence (Q9Y5K5 whole entry, looked up): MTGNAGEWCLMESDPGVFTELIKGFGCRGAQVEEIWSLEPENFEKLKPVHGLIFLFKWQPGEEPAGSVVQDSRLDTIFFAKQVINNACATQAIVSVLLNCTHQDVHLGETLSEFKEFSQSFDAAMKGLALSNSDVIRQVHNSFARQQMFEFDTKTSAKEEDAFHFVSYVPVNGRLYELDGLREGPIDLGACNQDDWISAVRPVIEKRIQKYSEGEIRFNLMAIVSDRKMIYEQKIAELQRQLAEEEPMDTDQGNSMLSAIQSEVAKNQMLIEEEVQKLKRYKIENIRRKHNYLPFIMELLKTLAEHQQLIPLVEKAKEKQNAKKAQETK
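Schedule: 30 min plus 25 min, room temperature / Material: human UCH37 within purified proteasomes / Technique: AMC fluorescence intensity at 355/460 nm / Buffer or medium: pH 7.4 Tris-HCl (50 mM) with ovalbumin, ATP-MgCl2, DTT / Controls: wells without proteasome as full block, compound-free enzyme plus substrate as uninhibited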
The depositor's hits bear a star; . = not tested or not shown; ! = not active in a repeat. The entries come from a sample that favours hits as a whole.

SMILES | CTSL1 counter | UPR XBP1 act | CHOP inhibitor | UPR CHOP act | UCH37 inh
Cc1ccc(NC(=O)COC(=O)c2ccc3c(c2)C(=O)N(CCc2ccccc2)C3=O)c(C)c1 | -2.0 | -0.1 | 77.8* | -0.3 | 2.7
COC(=O)c1ccc2c(=O)n(CC3CCCO3)c(SCC(=O)Nc3ccccc3OC)nc2c1 (stereo not drawn) | 1.7 | 13.5 | 11.9 | 3.0 | 5.3
Cc1ccc2nc(NC(=O)CCNS(=O)(=O)c3cccs3)sc2c1 | -0.1 | 0.2 | 73.3* | -0.9 | -0.7
Cc1nn(-c2ccccc2)c2nc(-c3ccncc3)cc(C(=O)NCc3ccco3)c12 | -1.7 | -0.8 | 71.5* | 1.9 | -29.8
COc1ccc(/C=C/C(=O)OCC(=O)Nc2cc3oc4ccccc4c3cc2OC)cc1 | 1.2 | 162.5* | 36.7 | 115.1* | -23.7
Oc1cccc(C(O)CNCc2ccc(-c3ccccc3)cc2)c1 (stereo not drawn) | 0.4 | 1.8 | 8.8 | 2.5 | 3.7
COc1ccc(C2(C)NC(=O)N(CC(=O)Nc3ccc(-c4nc5ccc(C)cc5s4)cc3)C2=O)cc1 (stereo not drawn) | 2.4 | -2.5 | 71.5* | 0.1 | -360.3
O/N=C/c1ccccc1OCc1ccc(Cl)cc1 | 4.4 | 2.0 | 76.5* | 5.9 | .
CCOc1ccc2nc(NC(=O)CC3Oc4ccccc4NC3=O)sc2c1 (stereo not drawn) | -0.6 | -2.0 | -5.6 | 0.4 | 3.0
O=C(COC(=O)c1ccccc1Nc1cccc(C(F)(F)F)c1)NCc1ccco1 | 6.1 | -0.6 | 78.6* | 0.9 | -8.3
O=C(NN=Cc1cc([N+](=O)[O-])ccc1O)C1C2CCCCC21 (stereo not drawn) | . | . | . | . | 2.3
COC(=O)c1cc2c(s1)-c1ccccc1CC2 | 0.0 | 3.4 | 91.3* | 5.9 | -172.3
O=C(NCC1CCCCN1)c1cc(OCC(F)(F)F)ccc1OCC(F)(F)F (stereo not drawn) | -2.7 | -7.9 | 73.7*! | -1.1 | -1.1
CC(CC(=O)N1CCN(C=O)CC1)=NNC(=O)c1cccc([N+](=O)[O-])c1 | . | . | . | . | 3.1
COc1ccc(/C=N/NC(=O)c2ccc(Cl)cc2)cc1Cn1cc(Cl)cn1 | -1.1 | -3.5 | 85.7* | 1.5 | .
Oc1ccc(-c2csc(Nc3ncccn3)n2)cc1O | . | . | -20.2 | . | 4.6
COc1ccc(CC(=O)OCC(=O)NC(=O)NC23CC4CC(CC(C4)C2)C3)cc1 | -5.8 | -1.7 | 95.7* | -0.9 | 3.1
O=C(NC1=C(Nc2ccc(F)cc2)C(=O)c2ccccc2C1=O)c1ccc(Cl)cc1 | 4.5 | 3.1 | -12.4 | 4.5 | 20.9*
COc1ccc(N(C(=O)Cn2nnc(-c3ccc(Cl)cc3)n2)C(C(=O)NCC2CCCO2)c2ccc(C)cc2)cc1 (stereo not drawn) | 0.9 | 3.4 | 56.2 | 5.4 | -0.8
COc1cc(/C=C(/C(=O)c2cccs2)c2nc3ccccc3[nH]2)ccc1O | 0.8 | -2.8 | -49.3 | 3.3 | 4.4
NC(=NOC(=O)CCCOc1ccccc1)c1ccc([N+](=O)[O-])cc1 | . | . | . | . | 2.4
Cc1c(C(N)=O)sc(N)c1C(=O)OC(C)C | 3.3 | -1.0 | 15.4 | 1.2 | 3.8
Cc1cc2c(cc1C)CSC(c1ccccc1OC(=O)C(C)C)SC2 | -1.6 | 1.0 | 71.8* | 0.4 | 5.1
CCN(CC)c1ccc(C(=O)c2ccccc2C(=O)O)c(O)c1 | 4.7 | -0.5 | -21.8 | -1.4 | 20.3*
Cc1cccc(OCC(O)Cn2c(-n3nc(C)cc3C)nc3c2c(=O)[nH]c(=O)n3C)c1 (stereo not drawn) | -2.9 | -2.1 | 72.9* | 1.1 | -1.3
SMILES | CTSL1 counter | UPR XBP1 act | CHOP inhibitor | UPR CHOP act | UCH37 inh
CC(=O)Nc1ccc(S(=O)(=O)Oc2ccc(C=N/N=C3/NC(=O)C(CC(=O)O)S3)cc2)cc1 (stereo not drawn) | . | . | . | . | 12.5
O=C(CSc1nnc(-c2ccc(Br)cc2)o1)Nc1cccc2ccccc12 | 4.2 | 0.6 | 70.2* | -1.1 | 3.4
COc1ccc(NC(=O)CCC(=O)NN=Cc2ccncc2)cc1 | . | . | . | . | 1.0
Cc1nnc(N2CCCC(C(=O)NCc3ccc(OC(C)C)cc3)C2)c2nn(-c3ccccc3)c(C)c12 (stereo not drawn) | 3.6 | -4.7 | . | 2.2 | -92.7
Cc1ccc2oc(-c3ccc(C)c(NC(=S)NC(=O)c4cccs4)c3)nc2c1 | -1.8 | 1.4 | 5.2 | 4.8 | 4.6
O=C(NC1CCCCCC1)c1c2c(nc3ccccc13)CCN(Cc1ccccc1)C2 | -2.3 | 0.1 | 27.1 | -1.2 | 0.0
N#CC1(NC(=O)COC(=O)c2cc([N+](=O)[O-])ccc2N2CCOCC2)CCCCC1 | -16.6 | 3.3 | . | 2.8 | 10.2
Cc1ccc(CNS(=O)(=O)c2ccc(F)c(F)c2)n1C | 23.9* | -0.3 | . | -1.4 | 6.5
CN(C)c1ccc(C(=O)OCc2ccccc2)cc1 | 0.8 | 3.5 | 50.0 | 4.2 | 1.2
COC(=O)c1cccc(N2C(=O)C(Cl)=C(N3CCOCC3)C2=O)c1 | 31.8* | 0.1 | 2.0 | 2.0 | 2.8
O=C(CSc1cccc2cccnc12)N1CCCC1 | 2.1 | 9.7 | -8.1 | -8.4 | -104.3
Cc1ccc(C)c(N2CCN(C(=O)C(Cc3ccccc3)n3cccc3)CC2)c1 (stereo not drawn) | 2.5 | -4.0 | 64.3 | 0.6 | 3.6
COC(=O)c1ccc2c(=O)n(Cc3ccco3)c(SCC(=O)Nc3cc(C)on3)nc2c1 | 6.6 | 3.6 | 90.7* | 0.6 | -1.2
Cc1[nH]n(-c2ccccc2)c(=S)c1C=Nc1ccc([N+](=O)[O-])cc1 | -0.9 | . | 80.4* | . | 11.1
COc1ccc(N2C(=O)CC(Sc3ncn[nH]3)C2=O)c(OC)c1 (stereo not drawn) | 1.2 | -0.8 | 91.2* | 11.4 | 0.1
Cc1cc(=O)[nH]c(SCC(=O)N2CCN(C(c3ccccc3)c3ccccc3)CC2)n1 | 3.5 | -0.5 | 73.7* | -1.2 | -0.4
O=S1(=O)c2ccccc2N=NN1Cc1cc(Cl)cc(Cl)c1 | 1.7 | -2.9 | 92.4* | -0.2 | .
O=C(Nc1ncc(Cc2cccc(Cl)c2)s1)c1ccc([N+](=O)[O-])cc1 | 1.3 | 0.4 | 75.6* | 1.7 | .
CN(c1ccc(C(=O)Nc2ccc3c(c2)OCCO3)cc1)S(C)(=O)=O | -3.5 | 0.8 | 11.3 | 1.4 | 1.2
CCOc1ccc(-c2c(C(=O)NN=C(C)c3cccnc3)nnn2-c2nonc2N)cc1 | . | . | . | . | 1.5
Cc1cccc(-n2c(C)cc(C=NNC(N)=S)c2C)c1 | . | . | . | . | -15.6
CCc1cccc(NC(=O)CCS(=O)(=O)c2cccc3nonc23)c1 | -2.1 | -0.3 | 82.7* | -0.9 | 2.4
CC(Oc1cccc(F)c1)c1ccnc2nc(N=CN(C)C)nn12 (stereo not drawn) | . | . | . | . | -79.8
CC(C)(C)c1ccc(C=NNC(=O)c2ccccn2)cc1 | . | . | . | . | 5.9
COc1cc2c3nnc(-c4ccc(F)cc4)c-3cn(Cc3ccccc3F)c2cc1OC | . | . | 87.8* | . | .
COc1cc(C(=O)ON=C2C=C(C)C(=O)C=C2C)cc(OC)c1OC | . | . | . | . | 3.5
